bIAP inh: intestinal alkaline phosphatase (bovine) inhibition. purified bovine IAP, CDP-star luminescence, 30 min. inhibition, % at 20 µM. 190,000 tested, under 10 active;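 active means over 50% inhibition of intestinal alkaline phosphatase at 20 µM in the single-dose screen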
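Assay system – bovine IAP enzyme · Quantity – bovine IAP at 1/65,000,000 final dilution · Detection – CDP-star luminescence signal · Times – 30 min reaction at room temperature · Also added – CDP-star substrate at 30 µM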
hIAP activ: human IAP activation; AID 2524; purified human IAP, CDP-Star luminescence, 30 min; hits give high values; 1 = vehicle-only enzyme, 0 = enzyme-free background; 0.16% of 330,000 active; activation factor at 10 µM; P09923;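 active means activation factor of the enzyme at least 2-fold when tested at 20 µM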
Target sequence (P09923 whole entry, looked up): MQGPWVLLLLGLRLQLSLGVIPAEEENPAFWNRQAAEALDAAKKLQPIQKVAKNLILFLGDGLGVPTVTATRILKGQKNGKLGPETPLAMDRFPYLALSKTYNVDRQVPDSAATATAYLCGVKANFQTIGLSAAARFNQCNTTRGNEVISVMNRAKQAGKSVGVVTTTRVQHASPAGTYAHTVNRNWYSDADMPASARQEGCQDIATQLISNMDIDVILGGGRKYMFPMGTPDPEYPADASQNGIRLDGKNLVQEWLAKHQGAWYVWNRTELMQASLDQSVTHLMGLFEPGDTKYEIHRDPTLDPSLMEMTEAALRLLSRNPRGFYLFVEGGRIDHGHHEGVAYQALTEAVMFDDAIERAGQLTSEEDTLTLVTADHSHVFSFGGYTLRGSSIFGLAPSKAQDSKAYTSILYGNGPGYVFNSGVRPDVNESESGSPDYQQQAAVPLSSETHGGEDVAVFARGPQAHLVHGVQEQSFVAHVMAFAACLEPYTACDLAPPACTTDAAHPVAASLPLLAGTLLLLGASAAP
bIAP activator: increases bovine intestinal alkaline phosphatase activity; 0.17% of 200,000 active; AID 1016; purified bovine IAP, CDP-star luminescence, 30 min; hits give high values; fold of DMSO-control signal, blank-subtracted; activation factor at 20 µM;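 active means activation factor of 2 or more at 20 µM, a signal rise over negative controls twice the positive control's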
mIAP act: increases mouse intestinal alkaline phosphatase activity; muIAP, CDP-Star luminescence, 30 min; hits give high values; 1 = vehicle-only enzyme signal, 0 = enzyme-free wells; activation factor at 10 µM; 0.24% of 330,000 active; AID 2805;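 active means activation factor of at least 2 at 20 µM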
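Assay system: mouse IAP enzyme; Reagent: CDP-Star chemiluminescent phosphatase substrate; Compound: DMSO-dissolved test compounds; Incubation: 30 min, room temperature; Technique: luminescence from enzymatic CDP-Star hydrolysis; Controls: DMSO-only wells and no-enzyme negative control.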
mIAP block: mouse IAP inhibition; AID 2806; 0.2% of 330,000 active; purified mouse IAP, CDP-Star luminescence, 30 min; inhibition, % at 10 µM;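 active means inhibition of at least 40% at 10 µM in the primary screen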;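 further: plate controls were DMSO with enzyme for no effect and no enzyme wells for full effect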
hIAP inh: blocks human intestinal alkaline phosphatase; P09923; purified IAP, CDP-Star luminescence, 30 min; 0.12% of 330,000 active; inhibition, % at 10 µM;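 active means inhibition reaching a set limit with compound at 10 µM in the primary screen, cut at about 35% in these data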;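 further: plate controls were DMSO wells with enzyme for no effect and no-enzyme buffer wells for full effect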
hIAP act confirm: human IAP activation confirmation | shares compounds with hIAP activ | purified IAP, CDP-Star luminescence, 30 min; hits give low values | activation (%Activity, negative = activation), % at 8.3 µM | 10% of 880 active | AID 434926;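 active means at least twofold enzyme activation in any of six single-dose repeats, which the averaged readout prints as negative percent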
Active calls of the source: *; x = not tested or not shown. This is a sample that favours compounds with a hit; in the whole collection about 0.77% have one here.

SMILES	bIAP inh	hIAP activ	bIAP activator	mIAP act	mIAP block	hIAP inh	hIAP act confirm
COc1cccc(CNc2ccccc2O)c1OCc1ccccc1F	1	0.9	1	0.88	12	10	x
COc1cc(CCC(=O)NNC(=O)c2cccc(Cl)c2)cc(OC)c1OC	x	1.1	x	1	0	-6	x
CCN(CC)CCNC(=O)CNC(=O)c1nn(-c2ccc(OC)c(OC)c2)c(=O)c2ccccc12	x	0.98	x	1.1	-10	2	x
COc1ccc(/C=C/CN2CCC(n3nccc3NC(=O)C3CCCC3)CC2)cc1	x	2.1*	x	1.5	-45	-109	6
O=C1c2[nH]nc(-c3ccccc3O)c2C(c2cccc(Cl)c2)N1Cc1ccco1 (stereo unspecified)	-39	2.3*	1.4	0.98	2	-128	4
Oc1c(N=Nc2ccccc2)sc2ccccc12	x	0.62	x	0.68	32	38*	14
O=C(Nc1cccc(-c2cccc(F)c2)c1)C1CCN(C2CCOCC2)CC1	x	2.9*	x	1.9	-94	-185	2
O=C(Nc1ccc(F)cc1F)Nc1ccc(F)cc1F	-2	1.2	1	1.1	-9	-16	x
COc1ccc(NC(=O)c2cc(-c3ccc(C)cc3O)n[nH]2)c(OC)c1	x	2.1*	x	0.98	2	-106	-37
O=C(NNC(=O)c1nn(-c2ccc(F)cc2)ccc1=O)Nc1cccc(Cl)c1	x	0.6	x	0.84	16	40*	-28
Cc1cc(=O)[nH]c(SCC(=O)c2ccc(O)c(O)c2)n1	x	0.57	x	0.67	33	43*	6
COc1ccc(CN2CCC(n3nccc3NC(=O)C3CCCC3)CC2)cc1	x	2	x	1.2	-18	-95	x
Cc1cc(C)n(-c2ccc(C(=O)NCC(c3ccco3)N3CCCC3)cc2)n1 (stereo unspecified)	x	1	x	1.2	-16	-3	x
C[n+]1c(/C=C/c2ccc(O)cc2)ccc2ccccc21	x	0.56	x	0.72	28	44*	4
CCc1ccc(N2CSC3=C(C#N)C(c4cccs4)CC(=O)N3C2)cc1 (stereo unspecified)	25	1	0.7	0.69	31	-1	x
CCOP(=O)(NC12CC3CC(CC(C3)C1)C2)NC12CC3CC(CC(C3)C1)C2	x	1.1	x	0.96	4	-10	x
Cc1ccc(S(=O)(=O)N(CC(=O)Nc2ccc(C)cc2C)C(=O)N2CCN(C)CC2)cc1	x	0.64	x	0.96	4	36*	-55*
O=C1/C(=C\c2ccc(O)c(O)c2)N=C2CCCCCN12	x	0.43	x	0.63	37	57*	-29
COc1ccccc1CCNC(=O)C1CCN(c2nnc(C)c3c(C)n(-c4ccc(C)cc4)nc23)CC1	x	2.3*	x	1.3	-25	-132	31
CC(C)(C)N/N=C/c1c(O)n(-c2ccc(Cl)cn2)c(=O)c2ccccc12	-6	2*	1.1	1	0	-103	-93*
NS(=O)(=O)c1ccc(NS(=O)(=O)c2ccc(C3CNC(=O)C3)cc2)cc1 (stereo unspecified)	x	1.1	x	1	-3	-7	x
CC(=O)N/N=C/c1cc(C(C)C)cc(/C=N/NC(C)=O)c1O	-43	2.5*	1.4	0.89	11	-154	-11
COc1ccccc1/C=c1\sc2nc(-c3ccccc3OC)nn2c1=O	27	0.86	0.7	0.89	11	14	x
CC(=O)Nc1ccc(S(=O)(=O)NCC(=O)NNC(=O)c2csc(N3CCOCC3)n2)cc1	x	2.1*	x	0.77	23	-113	-39
Cc1cc(=O)[nH]c(-n2[nH]c3c(c2=O)CCCC3)n1	-49	2.3*	1.5	0.81	19	-133	56
SMILES	bIAP inh	hIAP activ	bIAP activator	mIAP act	mIAP block	hIAP inh	hIAP act confirm
O=C(CN1C(=O)c2ccccc2S1(=O)=O)NCc1cccs1	x	0.55	x	0.99	1	45*	-50
CC(NS(=O)(=O)c1ccccc1)C(=O)Nc1ccc2c(c1)OCCO2 (stereo unspecified)	x	0.9	x	0.99	1	10	x
O=C(Nc1ccc(F)cc1F)c1cc(-c2ccco2)nc2ccccc12	x	0.92	x	0.86	14	8	x
COC(CNC(=O)CNC(=S)N(CCCN1CCOCC1)Cc1cccs1)OC	8	1.3	0.9	1.2	-18	-28	x
C#CCOCCOCCOCCNc1nc(N2CCN(C(=O)CCCCCCCCCCNC(=O)[C@H](CO)n3cc(CCCSC)nn3)CC2)nc(N2CCN(C(=O)CCCCCCCCCCNC(=O)[C@H](CO)n3cc(CCCSC)nn3)CC2)n1	x	1.2	x	1.6	-57	-19	x
CCN(CC)c1ccc(N=Nc2nn(C)c(C)c2[N+](=O)[O-])cc1	24	0.53	0.8	0.67	33	47*	35
CCn1cc(CN2CCC(C(=O)Nc3cccc(-c4cccc(OC)c4)c3)CC2)c(C)n1	x	1.3	x	1.1	-6	-25	x
O=C(Nc1ccc(CN2CCCCC2)cc1)Nc1ccccc1Cl	-54	0.96	1.5	1.6	-60	4	x
Cn1c(N)c(C(=O)CSc2nnc(Cc3cccs3)n2C2CC2)c(=O)n(C)c1=O	x	0.92	x	0.96	4	8	x
Cc1ccc2oc(C(=O)N3CCCCCC3)c(C)c2c1	x	0.54	x	1	-1	46*	2
COc1ccc(-n2c(=O)c3ccccc3n(CC(=O)NCc3ccco3)c2=O)cc1	-10	0.94	1.1	0.98	2	6	x
O=C(NC1CCN(C(=O)Nc2cccc(Cl)c2)CC1)c1ccccc1	x	0.96	x	1	-1	4	x
Nc1c(N2CCOCC2)cc(Cl)c2nonc12	31	0.77	0.7	0.86	14	23	x
CC(NS(=O)(=O)c1ccc(Br)cc1)C(=O)Nc1nc2ccccc2[nH]1 (stereo unspecified)	x	2.1*	x	0.88	12	-112	67
Cn1cc(C(=O)N2CCc3ccccc32)cn1	10	2.1*	0.9	0.87	13	-111	2
CCCCN1C(=O)/C(=C/C=C2\SCCN2C)SC1=S	28	0.56	0.7	0.75	25	44*	-4
O=C(COc1ccc(Cl)cc1)OCC(=O)N1CCCc2ccccc21	13	0.64	0.9	0.56	44*	36*	-20
O=C(COc1ccc2ccccc2c1Br)N1CCCCC1	x	0.64	x	0.95	5	36*	-50*
Cc1nnc(NC(=O)CSc2n[nH]c(-c3ccccc3C)n2)s1	x	0.59	x	0.95	5	41*	-21
CC(=O)N1CC(C)Sc2ccc(S(=O)(=O)NCCc3cccc(C)c3)cc21 (stereo unspecified)	x	1.2	x	0.92	8	-23	x
Cc1ccccc1OCCC(=O)OCC(=O)Nc1ccc2[nH]c(=O)[nH]c2c1	x	1.1	x	1	-1	-5	x
Cn1c(=O)[nH]c(=O)c2c1nc(NCCCO)n2Cc1ccc(F)cc1	4	1.1	1	1	-4	-13	x
CC(C)(C)c1cn(-c2ccc(F)cc2)c(=S)[nH]1	38	0.65	0.6	0.97	3	35*	3
Cc1cccc(NC(=O)c2cc(-c3cc(C)ccc3O)n[nH]2)c1	x	2*	x	1.2	-16	-104	7

Screens as filed in PubChem BioAssay.
